Shown are actives, neighbours in structure and some others; about 2.7% of the full set was active somewhere.
ARFGAP1 inh = inhibits rat ARF GTPase activating protein 1 | actives 0.26% (n = 360,000) | Q62848 | inhibition, % at 16.5 µM | Arfgap1-stimulated ARF1 GTP hydrolysis, GDP FP detection | AID 651572;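 active = inhibition above a per-plate limit, mean inhibition of low control wells plus 3 SD, cut at about 25% in these data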;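 note: 0% = DMSO wells with enzyme and 100% = wells lacking Arfgap1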
Target sequence (Q62848 1-136 limits assumed): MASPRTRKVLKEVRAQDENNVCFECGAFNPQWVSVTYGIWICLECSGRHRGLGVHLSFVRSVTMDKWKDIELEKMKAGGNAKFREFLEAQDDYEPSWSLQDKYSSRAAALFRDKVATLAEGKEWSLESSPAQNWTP
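system = rat Arfgap1 catalytic domain, aa 1-136 | technique = FP, GDP Alexa 633 tracer displaced from anti-GDP antibody, 620/688 nm | compound = one concentration, 16.5 µM, DMSO 1.26% | medium = HEPES-based buffer, pH 7.5 | timing = compound-enzyme preincubation 20 min, reaction 120 min, detection 60 min, 25 °C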
Rev-erbA mod = modulates human Rev-erb alpha binding to DNA | P20393 | Rev-erbα–FITC-DNA binding, fluorescence polarization, 90 min | activity, % at 10 µM | actives 0.79% (n = 370,000);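 active = activity above about 14%, limit read from the data; passing the limit was not always enough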;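 note: 0% = DMSO wells with 35 nM protein and 100% = DMSO wells with 750 nM protein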
MsrA act = activates bovine MsrA enzyme; actives 0.3% (n = 360,000); activation, % at 10.6 µM; purified bovine MsrA, absorbance read-out; in the data active = activation above about 7.5%;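 note: 0% = vehicle and 100% = reference activator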
MsrA inh = bovine MsrA inhibition; purified bovine MsrA, absorbance read-out; inhibition, % at 15.5 µM; actives 0.75% (n = 360,000); AID 651718;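 note: 0% = vehicle wells with enzyme and 100% = reference inhibitor wells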
sPLA2-III inh = Inhibits HGIII-sPLA2 liposome hydrolysis, primary screen. Q9NZ20. QFRET BODIPY PC-A2 liposome hydrolysis, fluorescence. inhibition, % at 12.2 µM. actives 0.56% (n = 370,000);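 active = inhibition above mean plus 3 SD of compounds lying within the high and low control bounds, cut at about 19% in these data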;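 note: 0% = median of test compound wells and 100% = no enzyme DMSO wells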
Target sequence (Q9NZ20 whole entry, looked up): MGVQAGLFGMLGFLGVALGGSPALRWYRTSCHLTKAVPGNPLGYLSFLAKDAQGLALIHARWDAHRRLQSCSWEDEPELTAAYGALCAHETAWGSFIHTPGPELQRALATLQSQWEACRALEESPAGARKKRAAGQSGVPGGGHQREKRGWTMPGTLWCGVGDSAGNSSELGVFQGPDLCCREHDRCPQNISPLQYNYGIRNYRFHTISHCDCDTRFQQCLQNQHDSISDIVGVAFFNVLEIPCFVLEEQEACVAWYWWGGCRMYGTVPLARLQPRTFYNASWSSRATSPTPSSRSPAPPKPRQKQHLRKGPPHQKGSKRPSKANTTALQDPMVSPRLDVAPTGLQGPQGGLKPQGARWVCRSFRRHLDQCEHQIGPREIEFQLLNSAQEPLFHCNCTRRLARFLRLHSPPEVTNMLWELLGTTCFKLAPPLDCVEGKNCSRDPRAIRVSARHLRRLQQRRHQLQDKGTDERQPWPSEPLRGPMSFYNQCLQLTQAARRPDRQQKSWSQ
ASAP1 inh = blocks human ASAP1-stimulated Arf1 GTP hydrolysis. Q9ULH1. GDP FP detection. inhibition, % at 16.5 µM. actives 0.19% (n = 360,000); in the data active = inhibition above about 25%;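 note: 0% = vehicle with enzyme and substrate and 100% = no enzyme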
MsrA inh confirm = confirmation of bovine MsrA inhibitors | shares compounds with MsrA inh | purified bovine MsrA, absorbance read-out | inhibition, % at 15.5 µM | actives 41% (n = 2,300) | AID 651822;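 note: coupled to thioredoxin reductase with NADPH and selenocystamine and DMSO as substrate; 0% = vehicle only and 100% = full effect of reference inhibitor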
Starred values were filed as active, the others as inactive; / = no result shown. Cut-off read from the data, not from the text of the source, unless noted: active = inhibition above about 4.5%; inactive = the rest.

SMILES	ARFGAP1 inh	Rev-erbA mod	MsrA act	MsrA inh	sPLA2-III inh	ASAP1 inh	MsrA inh confirm
O=S(=O)(O)c1ccc(N2N=C(c3ccccc3)CC2c2ccccc2)cc1 (centres undefined)	-13	-3	-5	5.8*	-74	-3	3
OC1CCC2CN3CCc4c([nH]c5ccccc45)C3CC2C1 (centres undefined)	7	1	-4	1	-2	-4	/
O=C(O)C1CSCN1 (centres undefined)	/	3	/	/	/	/	/
CNc1oc(-c2ccc(Cl)cc2)nc1C#N	13	4	-4	4.8*	-2	7	2
O=C(CN1C(=O)NC2(CCCCC2)C1=O)NCc1ccc2c(c1)OCO2	-6	3	-5	-1	-2	4	/
COC(=O)[C@]12C[C@H](CC(=O)N3CCOCC3)C(=O)N(Cc3ccco3)C1=C[C@H](C(C)(C)C)O[C@@H]2C	/	-4	/	/	-1	/	/
N[C@@H](CSCC(=O)O)C(=O)O	/	3	/	/	/	/	/
CCCCN(c1ccccc1)S(=O)(=O)c1cccc(C(=O)Nc2c(C)n(C)n(-c3ccccc3)c2=O)c1	11	4	-10	-1	5	-11	/
O=C(CSc1ccc(-c2nc3ccccc3[nH]2)cn1)N1CCN(C(=O)c2ccco2)CC1	-7	0	-5	5.1*	-1	8	2
COC(=O)CN1C(=O)CSc2ccc(S(=O)(=O)N3CCC(C)CC3)cc21	-3	0	1	-1	2	6	/
C=CCn1c(=S)[nH]c2cc(-c3ccccc3)sc2c1=O	3	-7	-1	1	8	6	/
COc1cc2nn(-c3ccccc3N)nc2cc1OC	-2	-1	-2	4.8*	3	2	2
COc1ccccc1/C=C/C=N/NC(=O)c1ccc(=O)n(C)c1	14	-1	-12	8.1*	14	-1	6.9*
CCCCc1ccc2nc(NC(=O)c3cccs3)sc2c1	/	-5	/	/	-29	/	/
O=C(O)c1cc(N/N=C/c2ccc(N3CCOCC3)cc2)ccc1Cl	-5	-8	-13	4.8*	-5	-2	5.8*
Cc1c(OCC(=O)Nc2cccnc2)ccc2c3c(c(=O)oc12)CCC3	7	4	-3	-1	-2	6	/
CC(=O)Nc1cccc(C(=O)N/N=C/c2c[nH]c3ccccc23)c1	0	3	-4	5.8*	7	16	2
C/C(=N\O)C(C)/[N+]([O-])=C/c1nc(C)c(C)n1O (centres undefined)	7	2	-11	5.2*	-3	-9	4
COc1ccc(/C=C/C(=O)Nc2c(C(=O)O)[nH]c3ccccc23)cc1OC	-2	4	-8	5.6*	-27	-3	3
O=C(N/C(=C/c1ccc(Br)cc1)c1nc2ccccc2[nH]1)c1ccco1	10	3	-7	5.9*	-17	0	4
Cc1ccccc1NC1=C/C(=N\S(=O)(=O)c2ccc(C(=O)O)cc2)c2ccccc2C1=O	-13	-10	-2	19*	-4	12	21*
O=S(=O)(O)Sc1ccccc1	-4	2	-8	8.5*	14	-2	2
O=C(O)c1cccc(Cn2c(Cl)c(/C=N/NC(=O)c3ccccc3O)sc2=O)c1	-1	0	-15	5.0*	-4	0	4
COc1ccccc1-n1c(C)cc(/C=C2\C(=N)N3N=C(CC(=O)N4CCOCC4)SC3=NC2=O)c1C	6	2	-1	5.3*	-15	-5	4
O=c1/c(=C/c2ccccn2)sc2n1CN(c1ccccc1)CN=2	13	0	-5	4.8*	5	-8	4
SMILES	ARFGAP1 inh	Rev-erbA mod	MsrA act	MsrA inh	sPLA2-III inh	ASAP1 inh	MsrA inh confirm
CC(=O)OCC(=O)[C@@]1(O)[C@H](C)CC2C3CCC4=CC(=O)C=C[C@]4(C)[C@@]3(F)[C@@H](O)C[C@@]21C (some centres undefined)	/	4	/	/	/	/	/
CC(=O)Nc1ccc(/C=N/Nc2nc3ccccc3[nH]2)cc1	6	-2	-6	8.2*	6	11	5.9*
CCCC[C@H]1C2CC(OC(=O)Nc3cc(C)cc(C)c3)C(C2)[C@H]2CCCCN21 (some centres undefined)	/	2	/	/	0	/	/
Cn1cc(-c2ccccc2C(=O)O)c(=O)c2cc(Cl)ccc21	-8	-3	-3	4.9*	3	6	2
CC[C@@H](CCCCCCCn1ccc2ccccc21)CCC(=O)N(c1ccccc1)c1ccccc1	/	-2	/	/	1	/	/
O=C(NCc1ccccc1Cl)C1CCCN(c2nc3ccccc3o2)C1 (centres undefined)	/	-9	/	/	2	/	/
COC(=O)[C@]12C[C@H](CC(=O)NCCC(C)C)C(=O)N(Cc3cccc4ccccc34)C1=C[C@H](C1CCCC1)O[C@@H]2C	/	-1	/	/	-16	/	/
CC(=O)c1sc(Nc2cccc3ccccc23)nc1C	14	2	-5	3	5	4	/
O=C(N/N=C/c1ccc(N2CCOCC2)cc1)c1ccncc1	1	-6	-3	5.0*	8	-7	5.0*
Cc1ccccc1/C=N/n1c(C2CCCCC2)n[nH]c1=S	-1	0	-2	14*	11	-4	12*
COc1ccc(NC(=O)CSc2nc3sc4c(c3c(=O)n2-c2ccc(OC)cc2)CCN(C)C4)cc1	20	-1	-1	3	-2	12	/
COc1ccc(C=NNC(=O)c2ccccc2NS(=O)(=O)c2cccs2)cc1O	-9	6	-4	5.1*	-21	-13	3
COc1ccc(Nc2nc3ccc(C)cn3c(=O)c2/C=N/O)cc1	12	6	-1	5.0*	-1	-1	0
Cn1nnc2sc3c(c2c1=O)CCCC3	-6	-3	-1	5.0*	11	11	5.8*
O=C(c1ccncc1)N1CCC(Oc2cccnc2)CC1	/	4	/	/	6	/	/
CSc1nc2nc(Cl)c(Cl)nc2[nH]1	15	-2	-1	3	4	3	/
CC(C)c1nc(N(C)S(C)(=O)=O)nc(-c2ccc(F)cc2)c1/C=C/[C@@H](O)C[C@@H](O)CC(=O)O	/	1	/	/	/	/	/
CCCN1CCN(c2ccc([N+](=O)[O-])cc2C#N)CC1	7	-1	-2	3	3	-1	/
O=C(N/N=C/c1ccc([N+](=O)[O-])o1)c1cc(-c2ccncc2)nc2ccccc12	12	-4	-10	6.1*	-3	13	2
Cc1c(C(=O)Nc2ccc(Cl)cc2)c2ccccn2c1C(=O)c1ccc([N+](=O)[O-])cc1	-13	-2	-5	1	5	-2	/
